The subject of one data set is PC-3. Put plainly: Antiproliferative activity against human PC3 cells after 72 hrs by MTT assay. Type of data set: functional, cell-based. The conditions noted are these: for IC50: PC-3, 72 h. An outline of the steps:
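Cells grown in MEM with 10% FBS. About 4×10³ cells per well seeded and incubated 24 h at 37 °C, 5% CO₂. Compounds added at indicated final concentrations for 72 h. MTT at 5 µg/mL final for 4 h at 37 °C. Formazan dissolved in DMSO, absorbance read at 492 nm with 630 nm reference. Tested three times; IC50 is the mean of two determinations.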
(In general: Tetrazolium assays rely on reduction of a dye to a coloured formazan, in cell work by metabolically active cells.)

In data set [1] the test system is A549. Put plainly: Induction of apoptosis in human A549 cells assessed as early apoptotic cells at 0.5 uM after 48 hrs by Annexin V-FITC/propidium iodide staining based flow cytometry (reference value: 5.61%). Type of data set: functional. Background: Flow cytometry measures light scatter and fluorescence of single cells or particles in a stream.
Data set [2] deals with A549. The data set can be described thus: Induction of apoptosis in human A549 cells assessed as live cells at 0.5 uM after 48 hrs by Annexin V-FITC/propidium iodide staining based flow cytometry (reference value: 91.81%). Type of data set: functional.
Data set [3] relates to A549. The data set can be described thus: Induction of apoptosis in human A549 cells assessed as late apoptotic cells at 0.5 uM after 48 hrs by Annexin V-FITC/propidium iodide staining based flow cytometry (reference value: 2.07%). Type of data set: functional.
For data set [4], the system named is A549. The data set can be described thus: Induction of apoptosis in human A549 cells assessed as necrotic cells at 0.5 uM after 48 hrs by Annexin V-FITC/propidium iodide staining based flow cytometry (reference value: 0.51%). It counts as functional.
In data set [5] the test system is A549. Put plainly: Antiproliferative activity against human A549 cells after 72 hrs by MTT assay. As to conditions: for IC50: A549, 72 h. It counts as functional, cell-based.
The next data set deals with MCF7. Put plainly: Antiproliferative activity against human MCF7 cells after 72 hrs by MTT assay. As to conditions: for IC50: MCF7, 72 h. It counts as functional, cell-based.
The target in data set [6] is Epidermal growth factor receptor (Homo sapiens, UniProt P00533). Put plainly: Inhibition of wild type EGFR (unknown origin) using FAM-labeled peptide substrate after 10 mins by mobility shift assay.
Chain of Epidermal growth factor receptor (Homo sapiens, UniProt P00533) (P00533 whole entry): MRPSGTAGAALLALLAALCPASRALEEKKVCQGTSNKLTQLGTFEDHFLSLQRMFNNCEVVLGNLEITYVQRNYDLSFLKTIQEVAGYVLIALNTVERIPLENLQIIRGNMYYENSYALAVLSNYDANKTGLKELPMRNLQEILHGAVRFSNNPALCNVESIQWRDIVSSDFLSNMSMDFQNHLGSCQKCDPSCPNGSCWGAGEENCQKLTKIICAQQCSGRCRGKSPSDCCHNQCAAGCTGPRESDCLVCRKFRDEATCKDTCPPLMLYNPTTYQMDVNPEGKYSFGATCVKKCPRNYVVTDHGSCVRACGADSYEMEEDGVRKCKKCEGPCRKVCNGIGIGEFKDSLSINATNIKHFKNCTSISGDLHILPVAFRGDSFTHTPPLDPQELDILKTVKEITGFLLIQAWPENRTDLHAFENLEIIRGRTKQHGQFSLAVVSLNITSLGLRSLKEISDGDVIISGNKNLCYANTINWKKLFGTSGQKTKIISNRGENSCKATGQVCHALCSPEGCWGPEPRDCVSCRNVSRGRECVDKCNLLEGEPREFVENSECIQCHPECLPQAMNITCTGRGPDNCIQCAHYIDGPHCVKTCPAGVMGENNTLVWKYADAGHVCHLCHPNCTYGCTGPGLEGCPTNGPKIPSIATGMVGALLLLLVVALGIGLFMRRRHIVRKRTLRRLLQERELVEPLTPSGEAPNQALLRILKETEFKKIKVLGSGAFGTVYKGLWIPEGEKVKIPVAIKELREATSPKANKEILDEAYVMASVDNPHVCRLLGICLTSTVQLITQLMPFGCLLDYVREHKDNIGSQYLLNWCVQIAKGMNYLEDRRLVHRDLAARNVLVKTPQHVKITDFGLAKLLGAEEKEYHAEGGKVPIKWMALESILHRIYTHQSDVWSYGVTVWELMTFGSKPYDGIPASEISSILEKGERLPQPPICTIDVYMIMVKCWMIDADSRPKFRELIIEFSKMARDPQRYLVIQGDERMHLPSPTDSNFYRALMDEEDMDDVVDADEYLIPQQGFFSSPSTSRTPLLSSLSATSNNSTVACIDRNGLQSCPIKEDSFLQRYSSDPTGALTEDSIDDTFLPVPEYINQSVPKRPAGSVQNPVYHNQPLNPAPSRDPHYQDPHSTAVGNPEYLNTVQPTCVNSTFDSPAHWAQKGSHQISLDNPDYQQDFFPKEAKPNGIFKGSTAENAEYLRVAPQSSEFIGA
For data set [7], the target named is Epidermal growth factor receptor (Homo sapiens, UniProt P00533, T790M). The data set can be described thus: Inhibition of wild type EGFR T790M mutant (unknown origin) using FAM-labeled peptide substrate after 10 mins by mobility shift assay.
Chain of Epidermal growth factor receptor (Homo sapiens, UniProt P00533, T790M) (P00533 25-1210 T790M limits assumed): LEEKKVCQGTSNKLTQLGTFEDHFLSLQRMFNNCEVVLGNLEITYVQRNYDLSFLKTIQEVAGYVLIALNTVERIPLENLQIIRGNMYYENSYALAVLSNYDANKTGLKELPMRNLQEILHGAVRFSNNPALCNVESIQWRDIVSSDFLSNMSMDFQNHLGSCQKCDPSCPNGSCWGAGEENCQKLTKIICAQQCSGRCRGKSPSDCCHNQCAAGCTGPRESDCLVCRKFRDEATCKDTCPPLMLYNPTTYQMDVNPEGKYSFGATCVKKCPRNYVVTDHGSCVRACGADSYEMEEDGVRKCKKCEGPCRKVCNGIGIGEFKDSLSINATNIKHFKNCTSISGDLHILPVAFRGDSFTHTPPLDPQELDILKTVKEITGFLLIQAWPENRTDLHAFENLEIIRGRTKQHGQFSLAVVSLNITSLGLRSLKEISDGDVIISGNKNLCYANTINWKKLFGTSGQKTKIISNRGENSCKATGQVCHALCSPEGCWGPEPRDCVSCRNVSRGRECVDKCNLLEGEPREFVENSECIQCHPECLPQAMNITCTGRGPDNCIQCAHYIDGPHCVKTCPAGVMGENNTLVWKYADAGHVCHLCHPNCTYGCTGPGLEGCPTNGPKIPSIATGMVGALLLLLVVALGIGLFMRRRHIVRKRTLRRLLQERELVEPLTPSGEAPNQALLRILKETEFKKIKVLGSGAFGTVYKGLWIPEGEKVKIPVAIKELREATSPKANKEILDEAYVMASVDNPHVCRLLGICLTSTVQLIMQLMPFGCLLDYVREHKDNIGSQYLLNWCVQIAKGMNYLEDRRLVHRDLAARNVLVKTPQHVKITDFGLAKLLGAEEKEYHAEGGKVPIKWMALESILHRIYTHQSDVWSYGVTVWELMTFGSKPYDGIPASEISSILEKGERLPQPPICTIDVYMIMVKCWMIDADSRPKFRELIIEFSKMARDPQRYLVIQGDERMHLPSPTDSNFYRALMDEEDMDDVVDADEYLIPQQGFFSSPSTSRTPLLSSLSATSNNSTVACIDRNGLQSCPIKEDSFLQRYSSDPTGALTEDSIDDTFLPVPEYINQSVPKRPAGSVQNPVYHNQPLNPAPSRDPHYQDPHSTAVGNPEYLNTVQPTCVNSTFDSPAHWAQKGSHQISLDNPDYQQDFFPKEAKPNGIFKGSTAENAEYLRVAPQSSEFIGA
The subject of data set [8] is A549. Put plainly: Induction of apoptosis in human A549 cells at 1.09 uM after 12 hrs by acridine orange staining based fluorescence microscopic method. Type of data set: functional, cell-based. An outline of the steps: (§1)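 A549 cells, grown in MEM with 10% FBS, were exposed to compound for 12 h alongside an untreated control group. They were stained with acridine orange alone and viewed by inverted and fluorescence microscopy. Nuclear colour (green versus red), cell shrinkage, edge clarity, refraction and chromatin condensation were assessed visually.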

The subject of data set [9] is A549. Put plainly: Induction of morphological changes in human A549 cells assessed as cell shrinkage at 1.09 uM after 12 hrs by acridine orange staining based fluorescence microscopic method. It counts as functional. In short, it runs like this: as §1
The subject of data set [10] is A549. Put plainly: Induction of morphological changes in human A549 cells assessed as chromatin condensation at 1.09 uM after 12 hrs by acridine orange staining based fluorescence microscopic method. It counts as functional, cell-based. In short, it runs like this:
as §1

A short description of data set [11]: Solubility of the compound in water. Type of data set: physicochemical. As to conditions: buffer.

Calls of active or inactive are those of the source. The calls are words filed in the database; no cut-off is given here.

Broadly, the IC50 is the concentration that inhibits the measured activity by half.

In the case of `CN(C)C/C=C/C(=O)Nc1cc2c(Nc3ccc(F)c(Cl)c3)ncnc2cc1O[C@@H]1CCOC1`, the concentration for half-maximal inhibition (IC50) in the data set on PC-3 is 2510 nM. The Activity in the data set on A549 [1] was 13.53%; with A549 [2], 81.34%; in the data set on A549 [3] it was 4.27%; in the data set on A549 [4], 0.86%.

Take `COc1cc2ncnc(N3CCCc4ccccc43)c2cc1NC(=O)/C=C/CN(C)C`: the concentration for half-maximal inhibition (IC50) was determined as 1650 nM in the data set with A549 [5]; 1770 nM in the data set on MCF7; 1750 nM in the data set with PC-3; 72 nM in data set [6]; 107 nM in [7].

As to `CN(C)C/C=C/C(=O)Nc1cc2c(N3CCc4ccccc43)ncnc2cc1O[C@@H]1CCOC1`, the Activity result with A549 [5] was “Dose-dependent effect”; with MCF7 it was “Dose-dependent effect”; in the data set with PC-3, “Dose-dependent effect”; with A549 [1] it was 14.59%; with A549 [2], 80.01%; in the data set on A549 [3], 4.59%. In addition, in the data set on A549 [4], the Activity was 0.81%. Further, the half-inhibitory concentration (IC50) with A549 [5] came out at 1090 nM; in the data set on MCF7, 1340 nM; with PC-3, 1230 nM; in data set [6] it was 5 nM; in [7], 26 nM. Besides, the result with A549 [8], in the data set with A549 [9] and in the data set with A549 [10] was Active.

Turning to `COc1cc2ncnc(N3CCc4ccccc43)c2cc1NC(=O)/C=C/CN1CCCC1`, the IC50 in the data set with A549 [5] stood at 1210 nM; in the data set on MCF7, 1510 nM; with PC-3, 2620 nM; in data set [6] it was 3 nM; in data set [7] it was 34 nM.

Turning to `C/C=C/C(=O)Nc1cc2c(N3CCc4ccccc43)ncnc2cc1O[C@@H]1CCOC1`, in data set [11], the solubility entry was “Insoluble”. Also, the IC50 was determined as 2610 nM with A549 [5]; 4900 nM with MCF7; 5220 nM with PC-3; 29 nM in [6]; 192 nM in data set [7].

For `C=CC(=O)Nc1cc2c(N3CCc4ccccc43)ncnc2cc1OC`, in [11], the solubility result is given as “Insoluble”. In addition, the results for the half-inhibitory concentration (IC50) in the data set with A549 [5], with MCF7 and in the data set with PC-3 were 5580 nM, 11700 nM and 5940 nM, respectively.

Take `C/C=C/C(=O)Nc1cc2c(N3CCCc4ccccc43)ncnc2cc1OC`: the solubility entry in [11] is recorded as “Insoluble”. The results for the half-maximal inhibitory concentration (IC50) with A549 [5], with MCF7 and with PC-3 were 8190 nM, 12700 nM and 7520 nM, respectively.

Take `CCC/C=C/C(=O)Nc1cc2c(N3CCc4ccccc43)ncnc2cc1O[C@@H]1CCOC1`: the solubility result in data set [11] is “Insoluble”. In addition, the half-maximal inhibitory concentration (IC50) amounted to 9110 nM in the data set on A549 [5], 4550 nM in the data set with MCF7 and 9230 nM with PC-3.

Turning to `COc1cc2ncnc(N3CCc4ccccc43)c2cc1NC(=O)/C=C/CN1CCC(CO)CC1`, the half-maximal inhibitory concentration (IC50) was 1980 nM with A549 [5]; 2620 nM with MCF7; 2650 nM with PC-3; 4 nM in data set [6]; 21 nM in [7].

Regarding `CCC/C=C/C(=O)Nc1cc2c(N3CCCc4ccccc43)ncnc2cc1OC`, in data set [11], the solubility result is “Insoluble”. The 50% inhibitory concentration (IC50) is 1800 nM with A549 [5]; 1210 nM with MCF7; 2240 nM with PC-3; 33 nM in data set [6]; 162 nM in data set [7].

For `COc1cc2ncnc(N3CCc4ccccc43)c2cc1NC(=O)C=C(C)C`, the solubility result in data set [11] is “Insoluble”. For the same compound, the values for the IC50 in the data set with A549 [5], with MCF7 and with PC-3 were 6270 nM, 6390 nM and 7840 nM, respectively.

For the compound `COc1cc2ncnc(N3CCc4ccccc43)c2cc1NC(=O)/C=C/C(C)C`, in data set [11], the solubility entry is “Insoluble”. The IC50 came to 6410 nM in the data set with A549 [5], 6780 nM in the data set on MCF7 and 6530 nM in the data set on PC-3.

With `CC(C)/C=C/C(=O)Nc1cc2c(N3CCc4ccccc43)ncnc2cc1O[C@@H]1CCOC1`, the solubility result in data set [11] is on record as “Insoluble”. The IC50 with A549 [5] turned out to be 8520 nM; in the data set on MCF7, 9880 nM; in the data set on PC-3 it was 11200 nM.

As to `COc1cc2ncnc(N3CCCc4ccccc43)c2cc1NC(=O)/C=C/C(C)C`, in [11], the solubility result is given as “Insoluble”. Besides, the IC50 in the data set with A549 [5] came to 3450 nM; with MCF7 it was 4290 nM; in the data set with PC-3 it was 8430 nM.

Turning to `COc1cc2ncnc(N3CCc4ccccc43)c2cc1NC(=O)/C=C/CN1CCCCC1`, the IC50 was 2540 nM in the data set with A549 [5]; 1680 nM in the data set on MCF7; 4180 nM in the data set on PC-3; 45.4 nM in data set [6]; 115 nM in data set [7].

Regarding `CC/C=C/C(=O)Nc1cc2c(N3CCc4ccccc43)ncnc2cc1OC`, the solubility entry in [11] is reported as “Insoluble”. Also, the IC50 was determined as 2470 nM with A549 [5]; 4030 nM in the data set with MCF7; 5890 nM in the data set on PC-3; 17 nM in [6]; 186 nM in data set [7].
